Measurements published in ChEMBL document CHEMBL1129356, “Novel 3,7-diheterabicyclo[3.3.1]nonanes that possess predominant class III antiarrhythmic activity in 1-4 day post infarction dog models: X-ray diffraction analysis of 3-[4-(1H-imidazol-1-yl)benzoyl]-7-isopropyl-3,7-diazabicyclo[3.3.1]nona ne dihydroperchlorate” (1996).

What was measured:
Canis familiaris [1] = assay: Tested for antiarrhythmic property by measuring ability to decrease heart rate(drug free) is compared to Lidocaine using doses (3 and 6 mg/kg).; type: functional, Canis lupus familiaris
Procedure, shortened: (§1)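 Mongrel dogs (about 12–25 kg), 1–4 days after coronary occlusion infarction, under sodium pentobarbital (~30 mg/kg) with 12-lead ECG monitoring. Agents and lidocaine were given iv at 3 and 6 mg/kg. Programmed ventricular stimulation was applied at baseline, about 2–5 min after each dose, and at 30 min. SVT was defined as ≥250 beats/min lasting ≥30 s. Pre means drug-free; post means after dosing.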

Canis familiaris [2] = assay: Tested for antiarrhythmic property by measuring ability to decrease Mean blood pressure (drug free) is compared to Lidocaine using doses(3 and 6 mg/kg).; type: functional, Canis lupus familiaris; procedure, shortened: as §1
Canis familiaris [3] = assay: Antiarrhythmic property ventricular effective refractory period(post drug) is compared to lidocaine(2) using doses(3 and 6 mg/kg); type: functional, Canis lupus familiaris, Heart; procedure, shortened: as §1
Canis familiaris [4] = assay: Antiarrhythmic properties are compared to lidocaine(2) using doses(3 and 6 mg/kg). Time required for the ventricular myocardium to undergo depolarization and repolarization ((post drug); type: functional, Canis lupus familiaris; procedure, shortened: as §1
Canis familiaris [5] = assay: (§2) Antiarrhythmic property His-Purkinje conduction time(post drug) is compared to lidocaine(2) using doses(3 and 6 mg/kg); type: functional, Canis lupus familiaris, His-Purkinje system; procedure, shortened: as §1
Canis familiaris [6] = assay: Antiarrhythmic property ventricular effective refractory period(drug free) is compared to lidocaine(2) using doses(3 and 6 mg/kg); type: functional, Canis lupus familiaris, Heart; procedure, shortened: as §1
Canis familiaris [7] = assay: Antiarrhythmic properties are compared to lidocaine(2) using doses(3 and 6 mg/kg). Time required for the ventricular myocardium to undergo depolarization and repolarization (drug free); type: functional, Canis lupus familiaris; procedure, shortened: as §1
Canis familiaris [8] = assay: Tested for antiarrhythmic property by measuring ability to decrease Mean blood pressure(post drug) is compared to Lidocaine using doses(3 and 6 mg/kg); type: functional, Canis lupus familiaris; procedure, shortened: as §1
Canis familiaris [9] = assay: Tested for antiarrhythmic property by measuring ability to decrease heart rate(post drug) is compared to Lidocaine using doses(3 and 6 mg/kg).; type: functional, Canis lupus familiaris; procedure, shortened: as §1
Canis familiaris [10] = assay: as §2; type: functional, Canis lupus familiaris, His-Purkinje system; procedure, shortened: as §1; remark: listed apart in the source
Canis familiaris [11] = assay: Antiarrhythmic property Nonsustained ventricular tachycardia is compared to lidocaine(2) using doses(3 and 6 mg/kg); type: functional, Canis lupus familiaris, Heart; procedure, shortened: as §1

Question: How did the HR (Canis familiaris [1]) turn out when `c1ccc(CN2CC3CC(C2)CN(CC2CC2)C3)cc1` was run?
Answer: 130 beats min-1

Question: And the MBP (Canis familiaris [2])?
Answer: 130 mmHg

Question: What about the VERP (Canis familiaris [3]) of the same molecule?
Answer: 230 ms

Question: What about the QT (Canis familiaris [4]) of the same molecule?
Answer: 260 ms

Question: And the HV interval (Canis familiaris [5])?
Answer: 50 ms

Question: What about the VERP (Canis familiaris [6]) of the same molecule?
Answer: 160 ms

Question: What about the QT (Canis familiaris [7]) of the same molecule?
Answer: 220 ms

Question: What about the MBP (Canis familiaris [8]) of the same molecule?
Answer: 37 mmHg

Question: What about the HR (Canis familiaris [9]) of the same molecule?
Answer: 110 beats min-1

Question: What about the HV interval (Canis familiaris [10]) of the same molecule?
Answer: 50 ms

Question: What about the NSVT (Canis familiaris [11]) of the same molecule?
Answer: 3 mg/kg
